PfG6PD inh: PfG6PD (Plasmodium falciparum) enzyme inhibition. PfGluPho enzyme, NADPH resazurin-diaphorase fluorescence. 350,000 compounds, 0.78% hits. inhibition, % at 20 µM;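 active = inhibition reaching at least a set limit at 20 µM in the primary screen, cut at about 59% in these data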;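 also: 0% = DMSO wells with substrate and 100% = DMSO wells lacking glucose-6-phosphate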
HKDC1 inhibitor: inhibitors of human hexokinase HKDC1. recombinant HKDC1, G6PDH/diaphorase resazurin coupled fluorescence. inhibition, % at 20 µM. Q2TB90. AID 493160. 340,000 compounds, 0.16% hits;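 active = inhibition above about 35% when tested at 20 µM, limit read from the data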;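 also: plate controls were DMSO wells with enzyme for no effect and DMSO wells lacking enzyme for full effect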
Target sequence (Q2TB90 whole entry, looked up): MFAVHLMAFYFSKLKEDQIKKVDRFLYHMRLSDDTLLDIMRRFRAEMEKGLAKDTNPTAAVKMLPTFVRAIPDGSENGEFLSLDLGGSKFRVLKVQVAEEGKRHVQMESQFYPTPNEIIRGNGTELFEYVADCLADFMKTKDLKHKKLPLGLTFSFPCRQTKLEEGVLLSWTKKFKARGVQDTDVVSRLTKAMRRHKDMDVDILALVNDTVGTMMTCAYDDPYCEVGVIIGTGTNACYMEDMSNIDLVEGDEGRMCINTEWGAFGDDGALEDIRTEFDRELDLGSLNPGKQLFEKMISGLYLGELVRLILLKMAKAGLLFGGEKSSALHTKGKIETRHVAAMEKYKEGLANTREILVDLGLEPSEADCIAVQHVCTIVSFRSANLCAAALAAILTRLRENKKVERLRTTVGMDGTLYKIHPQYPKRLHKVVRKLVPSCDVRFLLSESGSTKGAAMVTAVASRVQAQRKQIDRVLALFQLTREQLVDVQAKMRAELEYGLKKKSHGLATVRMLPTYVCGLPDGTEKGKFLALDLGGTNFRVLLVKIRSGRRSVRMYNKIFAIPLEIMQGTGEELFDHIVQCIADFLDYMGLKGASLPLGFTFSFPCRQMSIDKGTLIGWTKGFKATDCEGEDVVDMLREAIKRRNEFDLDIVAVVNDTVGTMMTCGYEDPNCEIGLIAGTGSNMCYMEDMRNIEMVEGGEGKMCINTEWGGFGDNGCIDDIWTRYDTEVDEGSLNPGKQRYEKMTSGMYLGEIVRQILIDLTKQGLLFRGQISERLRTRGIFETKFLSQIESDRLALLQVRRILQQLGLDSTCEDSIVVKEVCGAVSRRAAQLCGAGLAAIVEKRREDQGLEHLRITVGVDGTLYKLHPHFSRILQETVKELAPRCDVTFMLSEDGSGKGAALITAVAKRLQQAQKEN
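Material: recombinant HKDC1 hexokinase; Amount: HKDC1 at 5 µg/mL; Medium: Tris pH 8.0 buffer with MgCl2, Tween-20, BSA, BME; Schedule: 90 min reaction incubation at room temperature, dark; Technique: coupled resazurin fluorescence, excitation 525 nm, emission 613 nm.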
PKA-R1A activ: activates the PKA-R1A holoenzyme complex. P00514+P68181. PKA-R1A dissociation, Cy5-IP20 fluorescence polarization; scaled: DMSO 0%, 113 µM cGMP 100%. activation, % at 11.4 µM. 340,000 compounds, 0.083% hits. AID 504707;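 active = percent activation above the mean of all tested compounds plus 3 SD, cut at about 19% in these data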;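 also: higher means more PKAc released from R1A so a rise in polarization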
T cell modulator: modulates CD8 T cell binding to vesicles. 2C CD8+ T cell-vesicle binding, flow cytometry; hits give low values. response (vesicle binding), % at 7 µM. 330,000 compounds, 0.068% hits. AID 2052;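 active = response, share of CD8 T cells binding vesicles, and their 90th percentile fluorescence all below set limits, cut at about 80% in these data, passing the limit was not always enough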;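 also: values below 100% mean blocked vesicle binding to the CD8+ T cells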
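Assay system – 2C mouse CD8+ T cells · Also added – QL9-loaded Drosophila micro-vesicles · Timing – Cell–vesicle co-incubation 1.5 h at 37 °C, staining 20 min on ice · Signal – flow cytometry of vesicle-bound cells · Measure – percent CD8+ FL2 mean versus row control · Controls – Peptide-free naked vesicles (low) and QL9 vesicles with 0.7% DMSO vehicle (high)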
ATG4B inh: ATG4B (human) cysteine protease inhibition; AID 504462; ATG4B cleavage of LC3-PLA2, NBD-HPC fluorescence, 1 h; Q9Y4P1; 340,000 compounds, 0.51% hits; inhibition, % at 8.33 µM; in the data active = inhibition above about 40%
PKA-R2B act: activators of human PKA-R2B complex. P22694+P31323. PKA-R2B holoenzyme dissociation, Cy5-IP20 fluorescence polarization; R2B truncated from residue 108, S112A mutant; 0% DMSO only, 100% 113 µM cGMP. activation, % at 11.4 µM. 340,000 compounds, 0.079% hits;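 active = activation above a cutoff set at the mean over all compounds plus 3 SD, cut at about 18% in these data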;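 also: higher means more holoenzyme dissociation and a rise in polarization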
PfG6PD confirm: PfG6PD inhibition, single-dose confirmed. shares compounds with PfG6PD inh. recombinant PfGluPho, NADPH-diaphorase-resazurin fluorescence. inhibition, % at 20 µM. 2,400 compounds, 34% hits;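 active = inhibition of at least 50% at 20 µM in any single replicate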;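 also: 0% = DMSO with substrate and 100% = DMSO lacking glucose-6-phosphate substrate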
* marks the source's active call; other numbers are inactive results. An excerpt weighted towards active compounds, which were near 1.6% of everything screened.

CC(C)c1ccc(NC2CCCN(C(=O)c3ccnn3C)C2)cc1 (stereo not drawn) was read as PfG6PD inh 9, HKDC1 inhibitor -1, PKA-R1A activ -8, T cell modulator 162, ATG4B inh 2 and PKA-R2B act -2.
For CCc1ccc(O)c(N=Cc2ccccc2O)c1 the results were PfG6PD inh 25, HKDC1 inhibitor -10, PKA-R1A activ 6, T cell modulator 388, ATG4B inh 16 and PKA-R2B act -13.
CC1(C)CC(=O)C2=C(C1)NC1=C(C(=O)c3ccccc31)C2c1ccc(Cl)cc1 (stereo not drawn) was read as PfG6PD inh 68*, HKDC1 inhibitor 9, PKA-R1A activ -11, T cell modulator 203, ATG4B inh 0, PKA-R2B act -14 and PfG6PD confirm 14.
Screening CN(CC(=O)Nc1cccc(F)c1)C(=O)c1ccc(COc2ccccc2)cc1 returned PfG6PD inh 6, HKDC1 inhibitor -2, PKA-R1A activ 2, T cell modulator 400, ATG4B inh 1 and PKA-R2B act -11.
For COCCCn1c2nc3ccccc3nc2c2c(=O)n(-c3ccccc3OC)cnc21 the results were PfG6PD inh 4, HKDC1 inhibitor -4, PKA-R1A activ -5, T cell modulator 176, ATG4B inh 2 and PKA-R2B act 0.
CSC1=NS(=O)(=O)c2c(C)nn(C)c2S1 was read as PfG6PD inh 63*, HKDC1 inhibitor -8, PKA-R1A activ -1, T cell modulator 299, ATG4B inh 1, PKA-R2B act 2 and PfG6PD confirm 2.
For O=S(=O)(c1cccs1)N1CN(Cc2cccs2)c2nc3ccccc3nc21 the results were PfG6PD inh 69*, HKDC1 inhibitor 10, PKA-R1A activ -13, T cell modulator 415, ATG4B inh 0, PKA-R2B act 2 and PfG6PD confirm 35.
`CCCSc1nc(N)nc2c1ncn2C1OC(CO)C(O)C1O` (stereo not drawn) gave PfG6PD inh -5, HKDC1 inhibitor -6, PKA-R1A activ 0, ATG4B inh 4 and PKA-R2B act 2.
Screening O=C(N/N=C/c1ccccc1)c1ccc(CN2C(=O)c3cccc4cccc2c34)cc1 returned PfG6PD inh -3, HKDC1 inhibitor -7, PKA-R1A activ -12, T cell modulator 788, ATG4B inh 11 and PKA-R2B act -3.
CCCOc1ccc2oc(=O)c3c(c2c1)CCCN3C(=O)CN(C)Cc1ccccc1 was read as PfG6PD inh 78*, HKDC1 inhibitor 2, PKA-R1A activ -13, T cell modulator 299, ATG4B inh -7, PKA-R2B act -14 and PfG6PD confirm 39.
CC1CC(C)CN(C(=O)COC(=O)c2cc([N+](=O)[O-])ccc2N2CCOCC2)C1 (stereo not drawn) was read as PfG6PD inh 29, HKDC1 inhibitor -4, PKA-R1A activ 8, T cell modulator 146, ATG4B inh 4 and PKA-R2B act -4.
For CCN(CC)C(CNC(=O)CSc1nnnn1-c1c(C)cccc1C)c1ccco1 (stereo not drawn) the results were PfG6PD inh -5, HKDC1 inhibitor 4, PKA-R1A activ 6, ATG4B inh -2 and PKA-R2B act -4.
`Cc1ccc([C@H]2C(C(=O)O)=CC[C@@H](c3ccc(C)cc3)N2S(=O)(=O)c2ccccc2C)cc1` gave PfG6PD inh -26, HKDC1 inhibitor 5, PKA-R1A activ 7, T cell modulator 202, ATG4B inh -3 and PKA-R2B act -3.
